According to ChEMBL document CHEMBL3102784, “Salicylanilide diethyl phosphates: synthesis, antimicrobial activity and cytotoxicity” (Bioorg Med Chem, 2014):
Values after ≈ are worked out from the molar mass of the structure shown. Active and inactive are the calls of the source. The rule behind the calls is not given here.

Legend:
[1] = tested on: Staphylococcus epidermidis; assay: Antibacterial activity against Staphylococcus epidermidis H 6966/08 after 48 hrs by broth microdilution method; assay type: functional; conditions: H 6966/08, 48 h
How it was run: (§1)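 Broth microdilution in Mueller–Hinton broth, compounds dissolved in DMSO, tested over a dilution series from 500 downward. MIC taken as ≥95% growth reduction (IC95) versus drug-free control. Benzylpenicillin comparator. Readings at 24 and 48 h.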

[2] = tested on: Mycobacterium tuberculosis; assay: Antimycobacterial activity against Mycobacterium tuberculosis H37Rv My 331/88 after 21 days; assay type: functional; conditions: H37Rv My 331/88, 504 h
How it was run: (§2)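 Micromethod MIC in Šula's semisynthetic medium at 37 °C. Compounds added in DMSO at 1000 down to 0.032 µmol/L. Isoniazid standard in sterile water at 0.5–250 µmol/L. Inocula: H37Rv 10^3, M. avium 10^5, M. kansasii 10^4. Read at 14 and 21 d, plus 7 d for M. kansasii.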

Mycobacterium kansasii [3] = assay: Antimycobacterial activity against Mycobacterium kansasii My 235/80 after 7 days; assay type: functional; conditions: My 235/80, 168 h; how it was run: as §2
Mycobacterium avium [4] = assay: Antimycobacterial activity against isoniazid, rifampicin, ethambutol and ofloxacin-resistant Mycobacterium avium My 330/88 after 21 days; assay type: functional; conditions: My 330/88, 504 h; how it was run: as §2
Candida albicans [5] = assay: Antifungal activity against Candida albicans ATCC 44859 after 48 hrs by broth microdilution method; assay type: functional; conditions: ATCC 44859, 48 h
How it was run: (§3)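 Broth microdilution in RPMI 1640 with glutamine, fluconazole as reference. For yeasts, MIC is ≥80% growth reduction (IC80) versus control. For filamentous fungi, the value is expressed as IC50. Readings at 24 and 48 h.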

Escherichia coli = assay: Antibacterial activity against Escherichia coli CCM 4517 at 500 micromol/L after 24 to 48 hrs by broth microdilution method; assay type: functional, organism-based; how it was run: as §1
Trichosporon asahii [6] = assay: Antifungal activity against Trichosporon asahii 1188 after 48 hrs by broth microdilution method; assay type: functional; conditions: Trichosporon asahii, 1188, 48 h; how it was run: as §3
Candida tropicalis = assay: Antifungal activity against Candida tropicalis 156 at 500 micromol/L after 24 to 48 hrs by broth microdilution method; assay type: functional, organism-based; how it was run: as §3
[7] = tested on: Staphylococcus epidermidis; assay: Antibacterial activity against Staphylococcus epidermidis H 6966/08 after 24 hrs by broth microdilution method; assay type: functional; conditions: H 6966/08, 24 h; how it was run: as §1
Staphylococcus aureus [8] = assay: Antibacterial activity against Staphylococcus aureus CCM 4516/08 after 48 hrs by broth microdilution method; assay type: functional; conditions: CCM 4516/08, 48 h; how it was run: as §1
Lichtheimia corymbifera [9] = assay: Antifungal activity against Absidia corymbifera 272 after 48 hrs by broth microdilution method; assay type: functional; conditions: Lichtheimia corymbifera, 272, 48 h; how it was run: as §3
HepG2 = assay: Cytotoxicity against human HepG2 cells after 24 hrs by CellTiter assay; assay type: cell-based; conditions: HepG2, 24 h
How it was run: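 HepG2 cells (passage 27–33) in MEM with 10% FBS, L-glutamine and NEAA, seeded at 1×10^4 per well. Treated next day with compounds at 0.1–100 µM (or 0.1–25 µmol/L), triplicates, <1% DMSO, for 24 h at 37 °C, 5% CO2. MTS reagent added for 2 h, absorbance read at 490 nm. IC50 taken against untreated (100%) and 10% DMSO (0%) controls.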

Pichia kudriavzevii [10] = assay: Antifungal activity against Candida krusei E28 after 48 hrs by broth microdilution method; assay type: functional; conditions: E28, 48 h; how it was run: as §3
[11] = tested on: Trichophyton mentagrophytes; assay: Antifungal activity against Trichophyton mentagrophytes 445 after 120 hrs by broth microdilution method; assay type: functional; conditions: Trichophyton mentagrophytes, 445, 120 h
How it was run: (§4)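 Filamentous dermatophyte tested by broth microdilution in RPMI 1640 with glutamine, fluconazole as reference. Value expressed as IC50 relative to growth control. Read at 72 and 120 h.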

Klebsiella pneumoniae [12] = assay: Antibacterial activity against Klebsiella pneumoniae D 11750/08 at 500 micromol/L after 24 to 48 hrs by broth microdilution method; assay type: functional, organism-based; how it was run: as §1
Mycobacterium avium [13] = assay: Antimycobacterial activity against isoniazid, rifampicin, ethambutol and ofloxacin-resistant Mycobacterium avium My 330/88 after 14 days; assay type: functional; conditions: My 330/88, 336 h; how it was run: as §2
Nakaseomyces glabratus = assay: Antifungal activity against Candida glabrata 20/I at 500 micromol/L after 24 to 48 hrs by broth microdilution method; assay type: functional, organism-based; how it was run: as §3
Lichtheimia corymbifera [14] = assay: Antifungal activity against Absidia corymbifera 272 after 24 hrs by broth microdilution method; assay type: functional; conditions: Lichtheimia corymbifera, 272, 24 h; how it was run: as §3
[15] = tested on: Trichophyton mentagrophytes; assay: Antifungal activity against Trichophyton mentagrophytes 445 after 72 hrs by broth microdilution method; assay type: functional; conditions: Trichophyton mentagrophytes, 445, 72 h; how it was run: as §4
Enterococcus sp. = assay: Antibacterial activity against Enterococcus sp. J 14365/08 at 500 micromol/L after 24 to 48 hrs by broth microdilution method; assay type: functional, organism-based; how it was run: as §1
Pseudomonas aeruginosa = assay: Antibacterial activity against Pseudomonas aeruginosa CCM 1961 at 500 micromol/L after 24 to 48 hrs by broth microdilution method; assay type: functional, organism-based; how it was run: as §1
Candida albicans [16] = assay: Antifungal activity against Candida albicans ATCC 44859 after 24 hrs by broth microdilution method; assay type: functional; conditions: ATCC 44859, 24 h; how it was run: as §3
Klebsiella pneumoniae [17] = assay: Antibacterial activity against ESBL-positive Klebsiella pneumoniae J 14368/08 at 500 micromol/L after 24 to 48 hrs by broth microdilution method; assay type: functional, organism-based; how it was run: as §1
Mycobacterium kansasii [18] = assay: Antimycobacterial activity against Mycobacterium kansasii 6509/96 after 7 days; assay type: functional; conditions: 6509/96, 168 h; how it was run: as §2
Pichia kudriavzevii [19] = assay: Antifungal activity against Candida krusei E28 after 24 hrs by broth microdilution method; assay type: functional; conditions: E28, 24 h; how it was run: as §3
Mycobacterium kansasii [20] = assay: Antimycobacterial activity against Mycobacterium kansasii 6509/96 after 21 days; assay type: functional; conditions: 6509/96, 504 h; how it was run: as §2
[21] = tested on: Mycobacterium tuberculosis; assay: Antimycobacterial activity against Mycobacterium tuberculosis H37Rv My 331/88 after 14 days; assay type: functional; conditions: H37Rv My 331/88, 336 h; how it was run: as §2
Staphylococcus aureus [22] = assay: Antibacterial activity against methicillin-resistant Staphylococcus aureus H 5996/08 after 24 hrs by broth microdilution method; assay type: functional; conditions: H 5996/08, 24 h; how it was run: as §1
Mycobacterium kansasii [23] = assay: Antimycobacterial activity against Mycobacterium kansasii 6509/96 after 14 days; assay type: functional; conditions: 6509/96, 336 h; how it was run: as §2
Aspergillus fumigatus [24] = assay: Antifungal activity against Aspergillus fumigatus 231 after 24 hrs by broth microdilution method; assay type: functional; conditions: Aspergillus fumigatus, 231, 24 h; how it was run: as §3
Mycobacterium kansasii [25] = assay: Antimycobacterial activity against Mycobacterium kansasii My 235/80 after 14 days; assay type: functional; conditions: My 235/80, 336 h; how it was run: as §2
Aspergillus fumigatus [26] = assay: Antifungal activity against Aspergillus fumigatus 231 after 48 hrs by broth microdilution method; assay type: functional; conditions: Aspergillus fumigatus, 231, 48 h; how it was run: as §3
Trichosporon asahii [27] = assay: Antifungal activity against Trichosporon asahii 1188 after 24 hrs by broth microdilution method; assay type: functional; conditions: Trichosporon asahii, 1188, 24 h; how it was run: as §3
Mycobacterium kansasii [28] = assay: Antimycobacterial activity against Mycobacterium kansasii My 235/80 after 21 days; assay type: functional; conditions: My 235/80, 504 h; how it was run: as §2
Staphylococcus aureus [29] = assay: Antibacterial activity against methicillin-resistant Staphylococcus aureus H 5996/08 after 48 hrs by broth microdilution method; assay type: functional; conditions: H 5996/08, 48 h; how it was run: as §1
Staphylococcus aureus [30] = assay: Antibacterial activity against Staphylococcus aureus CCM 4516/08 after 24 hrs by broth microdilution method; assay type: functional; conditions: CCM 4516/08, 24 h; how it was run: as §1

SMILES | MIC95 [1] [µM] | MIC [2] [µM] | MIC (Mycobacterium kansasii [3]) [µM] | MIC (Mycobacterium avium [4]) [µM] | MIC80 (Candida albicans [5]) [µM] | Activity (Escherichia coli) | MIC80 (Trichosporon asahii [6]) [µM] | Activity (Candida tropicalis) | MIC95 [7] [µM] | MIC95 (Staphylococcus aureus [8]) [µM] | MIC50 (Lichtheimia corymbifera [9]) [µM] | IC50 (HepG2) [µM] | MIC80 (Pichia kudriavzevii [10]) [µM] | MIC50 [11] [µM] | Activity (Klebsiella pneumoniae [12]) | MIC (Mycobacterium avium [13]) [µM] | Activity (Nakaseomyces glabratus) | MIC50 (Lichtheimia corymbifera [14]) [µM] | MIC50 [15] [µM] | Activity (Enterococcus sp.) | further results
CCOP(=O)(OCC)Oc1ccc(Br)cc1C(=O)Nc1cccc(C(F)(F)F)c1 | 7.81 (≈ 3.88 µg/mL) | 2 (≈ 0.992 µg/mL) | 4 (≈ 1.98 µg/mL) | 16 (≈ 7.94 µg/mL) | > 500 | inactive | > 500 | inactive | 7.81 (≈ 3.88 µg/mL) | 7.81 (≈ 3.88 µg/mL) | > 500 | 1.84 | > 500 | 62.5 (≈ 31 µg/mL) | inactive | 16 (≈ 7.94 µg/mL) | inactive | > 500 | 62.5 (≈ 31 µg/mL) | inactive | Activity (Pseudomonas aeruginosa): inactive; MIC80 (Candida albicans [16]): > 500 µM; Activity (Klebsiella pneumoniae [17]): inactive; MIC (Mycobacterium kansasii [18]): 4 µM (≈ 1.98 µg/mL); MIC80 (Pichia kudriavzevii [19]): > 500 µM; MIC (Mycobacterium kansasii [20]): 8 µM (≈ 3.97 µg/mL); MIC [21]: 2 µM (≈ 0.992 µg/mL); MIC95 (Staphylococcus aureus [22]): 15.6 µM (≈ 7.75 µg/mL); MIC (Mycobacterium kansasii [23]): 8 µM (≈ 3.97 µg/mL); MIC50 (Aspergillus fumigatus [24]): > 500 µM; MIC (Mycobacterium kansasii [25]): 4 µM (≈ 1.98 µg/mL); MIC50 (Aspergillus fumigatus [26]): > 500 µM; MIC80 (Trichosporon asahii [27]): > 500 µM; MIC (Mycobacterium kansasii [28]): 8 µM (≈ 3.97 µg/mL); MIC95 (Staphylococcus aureus [29]): 15.6 µM (≈ 7.75 µg/mL); MIC95 (Staphylococcus aureus [30]): 7.81 µM (≈ 3.88 µg/mL)
CCOP(=O)(OCC)Oc1cc(Cl)ccc1C(=O)Nc1cccc(F)c1 | 250 (≈ 100 µg/mL) | 8 (≈ 3.21 µg/mL) | 8 (≈ 3.21 µg/mL) | 16 (≈ 6.43 µg/mL) | > 500 | inactive | > 500 | inactive | 250 (≈ 100 µg/mL) | 250 (≈ 100 µg/mL) | > 500 | 11.2 | > 500 | 500 (≈ 201 µg/mL) | inactive | 16 (≈ 6.43 µg/mL) | inactive | > 500 | 500 (≈ 201 µg/mL) | inactive | Activity (Pseudomonas aeruginosa): inactive; MIC80 (Candida albicans [16]): > 500 µM; Activity (Klebsiella pneumoniae [17]): inactive; MIC (Mycobacterium kansasii [18]): 8 µM (≈ 3.21 µg/mL); MIC80 (Pichia kudriavzevii [19]): > 500 µM; MIC (Mycobacterium kansasii [20]): 16 µM (≈ 6.43 µg/mL); MIC [21]: 8 µM (≈ 3.21 µg/mL); MIC95 (Staphylococcus aureus [22]): 250 µM (≈ 100 µg/mL); MIC (Mycobacterium kansasii [23]): 16 µM (≈ 6.43 µg/mL); MIC50 (Aspergillus fumigatus [24]): > 500 µM; MIC (Mycobacterium kansasii [25]): 16 µM (≈ 6.43 µg/mL); MIC50 (Aspergillus fumigatus [26]): > 500 µM; MIC80 (Trichosporon asahii [27]): > 500 µM; MIC (Mycobacterium kansasii [28]): 16 µM (≈ 6.43 µg/mL); MIC95 (Staphylococcus aureus [29]): 250 µM (≈ 100 µg/mL); MIC95 (Staphylococcus aureus [30]): 125 µM (≈ 50.2 µg/mL)
